This note sets out measurements from ChEMBL document CHEMBL4052823, “Extra Sugar on Vancomycin: New Analogues for Combating Multidrug-Resistant Staphylococcus aureus and Vancomycin-Resistant Enterococci” (J Med Chem, 2018).

Assay type in all cases: functional
For assay [1], the system named is Enterococcus faecium. As to the kind of experiment: Antibacterial activity against glycopeptide-resistant Enterococcus faecium Efm-HS-06188 vanA after 24 hrs by broth microdilution method. The conditions noted are these: Efm-HS-06188, 24 h. The method, boiled down:
(§1)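 Broth microdilution in cation-adjusted Mueller-Hinton II broth. DMSO stocks were diluted in broth and twofold serially from 128 to 0.0625 μg/mL or lower. Each well was inoculated with ~10^5 CFU of exponential-phase bacteria and incubated at 37 °C for 24 h. MIC was the lowest concentration giving complete growth inhibition, read per CLSI. Growth controls contained broth plus DMSO.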
For orientation: In broth dilution the organism is exposed to a series of concentrations in liquid medium.

The test system of assay [2] is Enterococcus faecium. As to the kind of experiment: Antibacterial activity against glycopeptide-resistant Enterococcus faecium Efm-HS-vb01 vanB after 24 hrs by broth microdilution method. The conditions noted are these: Efm-HS-vb01, 24 h. The method, boiled down: as §1
The subject of assay [3] is Enterococcus faecium. The assay is described as follows: Antibacterial activity against glycopeptide-resistant Enterococcus faecium Efm-HS-0847 vanM after 24 hrs by broth microdilution method. The conditions noted are these: Efm-HS-0847, 24 h. The method, boiled down: as §1
Assay [4] deals with Enterococcus faecium. As to the kind of experiment: Antibacterial activity against glycopeptide-resistant Enterococcus faecium Efm-HS-0649 vanA after 24 hrs by broth microdilution method. The conditions noted are these: Efm-HS-0649, 24 h. The method, boiled down:
as §1

The test system of assay [5] is Staphylococcus aureus. The assay is described as follows: Potency index, ratio of telavancin MIC90 to test compound MIC90 for vancomycin/methicillin-susceptible Staphylococcus aureus Newman […].
Assay [6] deals with Staphylococcus aureus. As to the kind of experiment: Antibacterial activity against vancomycin/methicillin-susceptible Staphylococcus aureus Newman […] after 24 hrs by broth microdilution method. The method, boiled down:
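Broth microdilution in cation-adjusted Mueller-Hinton II broth. […] Each well received ~10^5 CFU of exponential-phase bacteria and was incubated at 37 °C for 24 h. MIC was taken as the lowest concentration giving complete growth inhibition, interpreted per CLSI.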

Assay [7] deals with Staphylococcus aureus. As to the kind of experiment: Antibacterial activity against healthcare-associated methicillin-resistant/vancomycin-intermediate Staphylococcus aureus Mu50 after 24 hrs by broth microdilution method. The conditions noted are these: Mu50, 24 h. The method, boiled down: as §1
Assay [8] concerns Enterococcus faecium. As to the kind of experiment: Antibacterial activity against glycopeptide-resistant Enterococcus faecium Efm-HS-08257 vanM after 24 hrs by broth microdilution method. The following applies: Efm-HS-08257, 24 h. The method, boiled down:
as §1

The structures appear in SMILES notation. Converted amounts (≈) assume the structure as drawn.

The term MIC denotes the lowest concentration that inhibits growth of the organism. High values mean a less susceptible organism, low ones a more susceptible organism. As a reminder, the MIC90 is the lowest concentration that inhibits either 90% of growth or 90% of the strains tested, depending on the study. Higher therefore signals lower susceptibility. For `CCCCCCCCCCN[C@@]1(C)C[C@H](O[C@H]2[C@H](Oc3c4cc5cc3Oc3ccc(cc3Cl)[C@@H](O)[C@@H](NC(=O)[C@@H](CC(C)C)NC)C(=O)N[C@@H](CC(N)=O)C(=O)N[C@H]5C(=O)N[C@H]3C(=O)N[C@H](C(=O)N[C@H](C(=O)O)c5cc(O)c(CN[C@H]6C(O)O[C@H](CO)[C@H](O)[C@@H]6O)c(O)c5-c5cc3ccc5O)[C@H](O)c3ccc(c(Cl)c3)O4)O[C@H](CO)[C@@H](O)[C@@H]2O)O[C@@H](C)[C@H]1O` (stereo partly specified), the MIC is 8 µg/mL (≈ 4.49 µM) in assay [1]; 0.5 µg/mL (≈ 0.281 µM) in assay [2]; 32 µg/mL (≈ 18 µM) in assay [3]; 8 µg/mL (≈ 4.49 µM) in assay [4]; 16 µg/mL (≈ 8.99 µM) in assay [8]. In assay [5], the Ratio is reported as 8 - 16. Also, the results for the MIC90 in assay [6] and in assay [7] were 0.03 µg/mL (≈ 0.0168 µM) and 0.25 µg/mL (≈ 0.14 µM), respectively.

As for `CN[C@H](CC(C)C)C(=O)N[C@H]1C(=O)N[C@@H](CC(N)=O)C(=O)N[C@H]2C(=O)N[C@H]3C(=O)N[C@H](C(=O)N[C@H](C(=O)O)c4cc(O)c(CNCCO)c(O)c4-c4cc3ccc4O)[C@H](O)c3ccc(c(Cl)c3)Oc3cc2cc(c3O[C@@H]2O[C@H](CO)[C@@H](O)[C@H](O)[C@H]2O[C@H]2C[C@](C)(NCc3ccc(-c4ccc(Cl)cc4)cc3)[C@H](O)[C@H](C)O2)Oc2ccc(cc2Cl)[C@H]1O`, the MIC in assay [1] was 1 µg/mL (≈ 0.58 µM); in assay [2] it was ≤ 0.06 µg/mL; in assay [3], 4 µg/mL (≈ 2.32 µM); in assay [4], 2 µg/mL (≈ 1.16 µM); in assay [8] it was 2 µg/mL (≈ 1.16 µM). Further, the results for the MIC90 in assay [6] and in assay [7] were 0.03 µg/mL (≈ 0.0174 µM) and 0.12 µg/mL (≈ 0.0696 µM), respectively.

Regarding `CN[C@H](CC(C)C)C(=O)N[C@H]1C(=O)N[C@@H](CC(N)=O)C(=O)N[C@H]2C(=O)N[C@H]3C(=O)N[C@H](C(=O)N[C@H](C(=O)NCCCN(C)C)c4cc(O)c(CNCCO[C@H]5O[C@H](CO)[C@@H](O)[C@H](O)[C@@H]5O)c(O)c4-c4cc3ccc4O)[C@H](O)c3ccc(c(Cl)c3)Oc3cc2cc(c3O[C@@H]2O[C@H](CO)[C@@H](O)[C@H](O)[C@H]2O[C@H]2C[C@](C)(NCc3ccc(-c4ccc(Cl)cc4)cc3)[C@H](O)[C@H](C)O2)Oc2ccc(cc2Cl)[C@H]1O`, the MIC in assay [1] was 1 µg/mL (≈ 0.508 µM); in assay [2] it was 4 µg/mL (≈ 2.03 µM); in assay [3], 2 µg/mL (≈ 1.02 µM); in assay [4] it was 0.5 µg/mL (≈ 0.254 µM); in assay [8] it was 0.5 µg/mL (≈ 0.254 µM). Further, the values for the MIC90 in assay [6] and in assay [7] were 2 µg/mL (≈ 1.02 µM) and 4 µg/mL (≈ 2.03 µM), respectively.

As to `CCCCCCCCCCNCCN[C@@]1(C)C[C@H](O[C@H]2[C@H](Oc3c4cc5cc3Oc3ccc(cc3Cl)[C@@H](O)[C@@H](NC(=O)[C@@H](CC(C)C)NC)C(=O)N[C@@H](CC(N)=O)C(=O)N[C@H]5C(=O)N[C@H]3C(=O)N[C@H](C(=O)N[C@H](C(=O)O)c5cc(O)c(CN[C@@H]6C(O)O[C@H](CO)[C@@H](O)[C@@H]6O)c(O)c5-c5cc3ccc5O)[C@H](O)c3ccc(c(Cl)c3)O4)O[C@H](CO)[C@@H](O)[C@@H]2O)O[C@@H](C)[C@H]1O` (stereo partly specified), the MIC came out at 64 µg/mL (≈ 35.1 µM) in assay [1]; 16 µg/mL (≈ 8.77 µM) in assay [2]; 32 µg/mL (≈ 17.5 µM) in assay [3]; 64 µg/mL (≈ 35.1 µM) in assay [4]; 8 µg/mL (≈ 4.39 µM) in assay [8]. Moreover, the MIC90 in assay [6] was found to be 8 µg/mL (≈ 4.39 µM); in assay [7], 32 µg/mL (≈ 17.5 µM).

For the molecule `CCCCCCCCCCNCCN[C@@]1(C)C[C@H](O[C@H]2[C@H](Oc3c4cc5cc3Oc3ccc(cc3Cl)[C@@H](O)[C@@H](NC(=O)[C@@H](CC(C)C)NC)C(=O)N[C@@H](CC(N)=O)C(=O)N[C@H]5C(=O)N[C@H]3C(=O)N[C@H](C(=O)N[C@H](C(=O)O)c5cc(O)c(CNCCO)c(O)c5-c5cc3ccc5O)[C@H](O)c3ccc(c(Cl)c3)O4)O[C@H](CO)[C@@H](O)[C@@H]2O)O[C@@H](C)[C@H]1O`, the MIC in assay [1] came to 16 µg/mL (≈ 9.38 µM); in assay [2], 4 µg/mL (≈ 2.35 µM); in assay [3] it was 8 µg/mL (≈ 4.69 µM); in assay [4], 16 µg/mL (≈ 9.38 µM); in assay [8] it was 1 µg/mL (≈ 0.586 µM). The MIC90 turned out to be 1 µg/mL (≈ 0.586 µM) in assay [6] and 4 µg/mL (≈ 2.35 µM) in assay [7].

As for `CN[C@H](CC(C)C)C(=O)N[C@H]1C(=O)N[C@@H](CC(N)=O)C(=O)N[C@H]2C(=O)N[C@H]3C(=O)N[C@H](C(=O)N[C@H](C(=O)NCCCN(C)C)c4cc(O)c(CNCCCNC(=O)[C@H](O)[C@@H](O)[C@H](O)[C@H](O)CO)c(O)c4-c4cc3ccc4O)[C@H](O)c3ccc(c(Cl)c3)Oc3cc2cc(c3O[C@@H]2O[C@H](CO)[C@@H](O)[C@H](O)[C@H]2O[C@H]2C[C@](C)(NCc3ccc(-c4ccc(Cl)cc4)cc3)[C@H](O)[C@H](C)O2)Oc2ccc(cc2Cl)[C@H]1O`, the minimal inhibitory concentration (MIC) worked out at 2 µg/mL (≈ 1 µM) in assay [1]; 8 µg/mL (≈ 4 µM) in assay [2]; 2 µg/mL (≈ 1 µM) in assay [3]; 1 µg/mL (≈ 0.5 µM) in assay [4]; 1 µg/mL (≈ 0.5 µM) in assay [8]. The MIC90 in assay [6] worked out at 1 µg/mL (≈ 0.5 µM); in assay [7], 2 µg/mL (≈ 1 µM).

With `CN[C@H](CC(C)C)C(=O)N[C@H]1C(=O)N[C@@H](CC(N)=O)C(=O)N[C@H]2C(=O)N[C@H]3C(=O)N[C@H](C(=O)N[C@H](C(=O)O)c4cc(O)c(CNCCCNC(=O)[C@H](O)[C@@H](O)[C@H](O)[C@H](O)CO)c(O)c4-c4cc3ccc4O)[C@H](O)c3ccc(c(Cl)c3)Oc3cc2cc(c3O[C@@H]2O[C@H](CO)[C@@H](O)[C@H](O)[C@H]2O[C@H]2C[C@](C)(NCc3ccc(-c4ccc(Cl)cc4)cc3)[C@H](O)[C@H](C)O2)Oc2ccc(cc2Cl)[C@H]1O`, the MIC in assay [1] is 1 µg/mL (≈ 0.522 µM); in assay [2], 1 µg/mL (≈ 0.522 µM); in assay [3] it was 16 µg/mL (≈ 8.36 µM); in assay [4], 4 µg/mL (≈ 2.09 µM); in assay [8], 8 µg/mL (≈ 4.18 µM). Further, the values for the MIC90 in assay [6] and in assay [7] were 0.06 µg/mL (≈ 0.0313 µM) and 0.12 µg/mL (≈ 0.0627 µM), respectively.

`CN[C@H](CC(C)C)C(=O)N[C@H]1C(=O)N[C@@H](CC(N)=O)C(=O)N[C@H]2C(=O)N[C@H]3C(=O)N[C@H](C(=O)N[C@H](C(=O)O)c4cc(O)c(CNCCO[C@H]5O[C@H](CO)[C@@H](O)[C@H](O)[C@@H]5O)c(O)c4-c4cc3ccc4O)[C@H](O)c3ccc(c(Cl)c3)Oc3cc2cc(c3O[C@@H]2O[C@H](CO)[C@@H](O)[C@H](O)[C@H]2O[C@H]2C[C@](C)(NCc3ccc(-c4ccc(Cl)cc4)cc3)[C@H](O)[C@H](C)O2)Oc2ccc(cc2Cl)[C@H]1O`: the MIC in assay [1] is 1 µg/mL (≈ 0.53 µM); in assay [2], 2 µg/mL (≈ 1.06 µM); in assay [3] it was 2 µg/mL (≈ 1.06 µM); in assay [4], 0.5 µg/mL (≈ 0.265 µM); in assay [8], 0.12 µg/mL (≈ 0.0637 µM). Besides, the values for the MIC90 in assay [6] and in assay [7] were 2 µg/mL (≈ 1.06 µM) and 4 µg/mL (≈ 2.12 µM), respectively.

Take `CCCCCCCCCCNCCN[C@@]1(C)C[C@H](O[C@H]2[C@H](Oc3c4cc5cc3Oc3ccc(cc3Cl)[C@@H](O)[C@@H](NC(=O)[C@@H](CC(C)C)NC)C(=O)N[C@@H](CC(N)=O)C(=O)N[C@H]5C(=O)N[C@H]3C(=O)N[C@H](C(=O)N[C@H](C(=O)O)c5cc(O)c(CNCCCNC(=O)[C@H](O)[C@@H](O)[C@H](O)[C@H](O)CO)c(O)c5-c5cc3ccc5O)[C@H](O)c3ccc(c(Cl)c3)O4)O[C@H](CO)[C@@H](O)[C@@H]2O)O[C@@H](C)[C@H]1O`: the MIC was 4 µg/mL (≈ 2.11 µM) in assay [1]; 2 µg/mL (≈ 1.05 µM) in assay [2]; 2 µg/mL (≈ 1.05 µM) in assay [3]; 2 µg/mL (≈ 1.05 µM) in assay [4]; 0.12 µg/mL (≈ 0.0633 µM) in assay [8]. The MIC90 was 0.5 µg/mL (≈ 0.264 µM) in assay [6] and 1 µg/mL (≈ 0.527 µM) in assay [7].

On to `CN[C@H](CC(C)C)C(=O)N[C@H]1C(=O)N[C@@H](CC(N)=O)C(=O)N[C@H]2C(=O)N[C@H]3C(=O)N[C@H](C(=O)N[C@H](C(=O)O)c4cc(O)cc(O)c4-c4cc3ccc4O)[C@H](O[C@H]3C[C@](C)(N)[C@@H](O)[C@H](C)O3)c3ccc(c(Cl)c3)Oc3cc2cc(c3O[C@@H]2O[C@H](CO)[C@@H](O)[C@H](O)[C@H]2O[C@H]2C[C@](C)(NCc3ccc(-c4ccc(Cl)cc4)cc3)[C@@H](O)[C@H](C)O2)Oc2ccc(cc2Cl)[C@H]1O` [ORITAVANCIN], for which the MIC came out at 0.25 µg/mL (≈ 0.139 µM) in assay [1]; 0.25 µg/mL (≈ 0.139 µM) in assay [2]; 1 µg/mL (≈ 0.558 µM) in assay [3]; 0.25 µg/mL (≈ 0.139 µM) in assay [4]; 0.5 µg/mL (≈ 0.279 µM) in assay [8]. In addition, the MIC90 in assay [6] and in assay [7] was 0.06 µg/mL (≈ 0.0335 µM) in each case.
